Test results reported in ChEMBL document CHEMBL1135780, “6-Chloro-3-alkylamino-4H-thieno[3,2-e]-1,2,4-thiadiazine 1,1-dioxide derivatives potently and selectively activate ATP sensitive potassium channels of pancreatic beta-cells” (J Med Chem, 2002).

Tests used:
[1] = system: βTC6 cells (Mus musculus); assay: Inhibition of glucose-stimulated insulin release from βTC6 cells
Beta-TC6 [2] = assay: Ability to inhibit the release of insulin from the mouse beta-TC6 cell line; type: functional, cell-based
In short: (§1)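 βTC6 cells, 5 × 10⁴/well, grown 3 days in DMEM + 10% FCS, 11 mM glucose, 20 mM Hepes. Washed twice in NN buffer with 0.1% BSA, preincubated 60 min, then 3 h with 22 mM glucose, 0.1 mM IBMX and serial compound dilutions. Insulin in supernatant measured by in-house ELISA (guinea pig anti-insulin, rat insulin standard). Reference compound as positive control.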

[3] = Oral bioavailability in rat (Sprague-Dawley); type: ADME, organism-based; details: Sprague-Dawley, in vivo
In short: (§2)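 Cassette dosing, two compounds per cassette, in Sprague–Dawley rats of about 180 g, n = 2. iv doses 0.5 or 0.89 mg/kg; oral doses 1.89 or 2.0 mg/kg. Vehicle 0.1 M potassium phosphate pH 8.0, or PEG 300 based. Heart-puncture sampling, one rat per point. Plasma levels by LC/MS/MS; noncompartmental analysis.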

Rattus norvegicus [4] = species: Rattus norvegicus; assay: Ability to relax phenylephrine-contracted rat aorta rings; type: functional
[5] = Acid dissociation constant was determined; type: ADME
In short: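 Potentiometric titration from pH 2 to 10.5 in 80% MeOH cosolvent. Three titrations on the same sample, with 0.15 M KCl added before the second. psKa values extrapolated to 0% cosolvent by Yasuda–Shedlovsky.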

Rattus norvegicus [6] = species: Rattus norvegicus; assay: Inhibition of glucose-stimulated insulin release from Wistar rat islets; type: functional
In short: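 Isolated rat islets held overnight in RPMI, 10% FCS, 11 mM glucose, then 10 islets/well overnight in DMEM, 10% FCS, 3 mM glucose. Run like the βTC6 assay (60 min NN buffer preincubation, 3 h with 22 mM glucose and serial dilutions) without IBMX. Insulin by in-house ELISA.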

[7] = Half life after oral administration to Sprague-Dawley rats; type: ADME, organism-based; details: rat, in vivo
In short: as §2

[8] = Changes in potassium fluxes assessed in the glucose responsive insulin-producing murine cell line beta-TC3; type: functional, cell-based, Mus musculus
In short: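 βTC3 membrane potential read as DiBAC4(3) fluorescence at 0.01, 0.1, 1, 10 and 100 µM, four wells each. Signal normalized to each well's initial value and expressed as fractional fluorescence change over 45 min incubation. EC50 from four-parameter nonlinear fit; mean ± SEM of at least three independent experiments.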

Beta-TC6 [9] = assay: Percentage insulin release in vitro in beta-TC6 cells; type: functional; details: Mus musculus
In short: as §1

[10] = target: T1, Sulfonylurea receptor 1, Kir6.2 (Homo sapiens, UniProt Q09428+Q14654); assay: Inhibition of [3H]glibenclamide binding to HEK293 cells co-expressing human Sulfonylurea receptor SUR1 and Inward rectifier K+ channel Kir6.2 without ATP; type: cell-based
In short: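 Membranes from HEK293 cells stably expressing human SUR1/Kir6.2 (100 µg/mL protein) incubated 1 h at 37 °C with 1 nM [3H]glibenclamide in 30 mM HEPES pH 7.4, here without MgCl2 and ATP. Nonspecific binding with 10 µM glipizide. Rapid filtration, scintillation counting; IC50 by one- or two-site sigmoid nonlinear regression.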

[11] = target: T1, Sulfonylurea receptor 1, Kir6.2; assay: Inhibition of [3H]glibenclamide binding to HEK293 cells co-expressing human Sulfonylurea receptor SUR1 and Inward rectifier K+ channel Kir6.2 at high affinity state with 2 mM MgATP; type: cell-based
[12] = target: T1, Sulfonylurea receptor 1, Kir6.2; assay: Inhibition of [3H]glibenclamide binding to HEK293 cells co-expressing human Sulfonylurea receptor SUR1 and Inward rectifier K+ channel Kir6.2 at low affinity state with 2 mM MgATP; type: cell-based
Rattus norvegicus [13] = species: Rattus norvegicus; assay: Maximum reduction in plasma insulin in rat; type: functional
In short: (§3)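 Postprandial male Sprague–Dawley rats, 280–320 g, under Hypnorm/Dormicum at 37 °C. 3 mg/kg iv bolus over 20 s via jugular cannula (0.3 mg/kg for one compound), dissolved in 0.15% NaOH and saline. Blood taken every 5–10 min from 15 min pre- to 30 min postinjection. Plasma insulin by ELISA, as % reduction from pre-dose level. 2–4 animals.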

Rattus norvegicus [14] = species: Rattus norvegicus; assay: Maximum change in MAP in rat; type: functional
In short: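 Anaesthetized male Sprague–Dawley rats given 3 mg/kg iv bolus (0.3 mg/kg for one compound) in 0.15% NaOH/saline via jugular cannula. Maximal percent change in mean arterial pressure over 5 min after dosing; mean ± SEM, 2–4 animals.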

Rattus norvegicus [15] = species: Rattus norvegicus; assay: Reduction in plasma insulin in 30 min post-injection in rat; type: functional; set-up: concentration or dose not given beside the values
In short: as §3

Rattus norvegicus [16] = species: Rattus norvegicus; assay: Effective concentration require for relaxation of rat aorta rings; type: functional
Beta-TC6 [17] = assay: Maximum inhibition of glucose stimulated insulin release from mouse beta-TC6 cells at 10 uM in vitro.; type: functional

T1 sequence (Q14654 whole entry): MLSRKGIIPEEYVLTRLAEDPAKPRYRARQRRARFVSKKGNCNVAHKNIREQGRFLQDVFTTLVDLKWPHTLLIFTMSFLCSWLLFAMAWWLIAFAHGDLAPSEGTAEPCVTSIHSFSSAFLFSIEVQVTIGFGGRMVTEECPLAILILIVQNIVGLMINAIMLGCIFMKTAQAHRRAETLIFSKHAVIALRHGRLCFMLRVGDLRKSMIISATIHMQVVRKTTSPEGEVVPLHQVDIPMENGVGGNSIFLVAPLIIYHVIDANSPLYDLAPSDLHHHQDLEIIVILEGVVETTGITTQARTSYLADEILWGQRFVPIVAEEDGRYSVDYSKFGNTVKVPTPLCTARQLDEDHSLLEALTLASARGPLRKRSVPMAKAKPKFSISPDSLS
T1 sequence (Q09428 whole entry): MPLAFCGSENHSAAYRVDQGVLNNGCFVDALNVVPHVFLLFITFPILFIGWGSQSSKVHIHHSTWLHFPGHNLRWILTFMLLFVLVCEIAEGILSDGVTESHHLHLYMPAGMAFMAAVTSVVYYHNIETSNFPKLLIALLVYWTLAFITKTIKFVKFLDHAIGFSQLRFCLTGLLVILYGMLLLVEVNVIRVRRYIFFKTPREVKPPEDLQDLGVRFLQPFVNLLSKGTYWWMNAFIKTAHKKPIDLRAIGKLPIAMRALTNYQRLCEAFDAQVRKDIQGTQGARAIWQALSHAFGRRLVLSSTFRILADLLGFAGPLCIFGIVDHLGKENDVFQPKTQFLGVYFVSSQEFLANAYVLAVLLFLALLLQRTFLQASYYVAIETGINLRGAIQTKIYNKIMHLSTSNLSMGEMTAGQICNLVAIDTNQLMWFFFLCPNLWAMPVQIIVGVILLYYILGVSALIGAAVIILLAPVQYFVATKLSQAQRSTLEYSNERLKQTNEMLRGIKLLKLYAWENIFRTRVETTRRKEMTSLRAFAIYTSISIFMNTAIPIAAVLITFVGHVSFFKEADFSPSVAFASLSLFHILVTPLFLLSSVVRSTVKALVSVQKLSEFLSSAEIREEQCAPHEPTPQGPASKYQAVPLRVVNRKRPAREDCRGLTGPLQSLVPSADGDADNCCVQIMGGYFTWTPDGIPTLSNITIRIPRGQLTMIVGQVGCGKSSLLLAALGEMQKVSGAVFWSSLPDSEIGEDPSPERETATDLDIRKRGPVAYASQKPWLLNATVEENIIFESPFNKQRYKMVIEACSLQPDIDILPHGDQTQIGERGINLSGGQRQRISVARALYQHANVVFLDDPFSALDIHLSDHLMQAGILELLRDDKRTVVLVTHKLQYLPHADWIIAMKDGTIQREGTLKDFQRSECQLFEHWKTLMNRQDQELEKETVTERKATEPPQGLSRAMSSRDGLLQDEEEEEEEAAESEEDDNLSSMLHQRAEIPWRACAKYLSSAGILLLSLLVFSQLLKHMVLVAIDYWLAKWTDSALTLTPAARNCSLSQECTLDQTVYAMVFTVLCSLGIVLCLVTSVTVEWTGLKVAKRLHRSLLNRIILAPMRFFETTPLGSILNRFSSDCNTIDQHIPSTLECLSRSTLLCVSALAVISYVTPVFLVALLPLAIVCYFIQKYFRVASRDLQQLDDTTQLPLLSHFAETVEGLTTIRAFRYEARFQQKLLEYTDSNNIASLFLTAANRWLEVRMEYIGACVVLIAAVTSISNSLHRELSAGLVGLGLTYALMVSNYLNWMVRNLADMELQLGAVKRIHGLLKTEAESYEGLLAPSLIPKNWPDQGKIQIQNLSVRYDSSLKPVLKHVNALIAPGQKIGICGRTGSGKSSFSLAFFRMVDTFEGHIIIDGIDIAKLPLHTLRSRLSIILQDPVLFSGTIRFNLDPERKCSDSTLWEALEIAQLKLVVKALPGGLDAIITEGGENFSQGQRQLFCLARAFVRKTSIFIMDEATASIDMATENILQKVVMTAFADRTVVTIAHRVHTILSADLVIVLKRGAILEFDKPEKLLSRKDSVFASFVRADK

IC50 (Beta-TC6 [2]) | bioavailability [3] | EC50 (Rattus norvegicus [4]) | pKa [5] | IC50 (Rattus norvegicus [6]) | half-life [7] | EC50 [8] | IC50 [10] | IC50 [11] | IC50 [12] | EC50 (Rattus norvegicus [16]) | Compound | Emax [1] | Emax (Beta-TC6 [9]) | Reduction (Rattus norvegicus [13]) | Change (Rattus norvegicus [14]) | Reduction (Rattus norvegicus [15]) | Emax at 10 µM (Beta-TC6 [17])
0.24 µM | 90% | 70 µM | 8.54 | 0.06 µM | 2.72 h | 0.3 µM | 487 µM | 0.64 µM | 224 µM |  | CC[C@@H](C)NC1=NS(=O)(=O)c2sc(Cl)cc2N1 | 82% | 82% | 97% | -17% | 94% | 
21.2 µM |  | 17.3 µM |  |  |  | > 100 µM |  |  |  | 17.3 µM | CNC1=NS(=O)(=O)c2sc(Cl)cc2N1 |  |  |  |  |  | 35%
